Columns and labels:
Hepatitis C virus = assay: Antiviral activity against HCV in human HBI10A cells by ELISA; type: functional, organism-based, Hepacivirus hominis
Summary of the method: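 HCV subgenomic replicon-bearing Huh-7-derived HBI10A cells kept in D-MEM + 10% FBS with G418. Compounds from DMSO stocks, diluted in D-MEM, DMSO at most 1%, tested at final 10^3, 10^2, […]. Cell-ELISA for NS3 with anti-NS3 10E5/24 MAb, in triplicate. Parental Huh-7 cells give the background. EC50 from Hill-equation fit of NS3 signal reduction. IFN-α positive control.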

[1] = Cytotoxicity against human HBI10A cells after 20 hrs by MTS assay; type: cell-based
Summary of the method: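 MTS read-out in HBI10A replicon cells seeded at 1 × 10^4 per 100 µL D-MEM + 5% FBS. After 4 h at 37 °C, compounds added at final 10^3, 10^2, […]. Incubated 20 h at 37 °C, then MTS for a further 4 h. Stopped with 10% SDS; absorbance at 492 nm.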

Structure (SMILES) | EC50 (Hepatitis C virus) [µM] | IC50 (Hepatitis C virus) [µM] | CC50 at 20 h [1] [µM]
O=C(O)c1nc(-c2cccs2)nc(O)c1O | 9.3 | 0.15 | –
COC(=O)C1=C(NCc2ccccc2)C(=O)OC1C (stereo not drawn) | > 1000 | – | > 1000
CNC1=C(C(C)=O)C(C)OC1=O (stereo not drawn) | 132 | – | 819
CNC1=C(C(=O)Nc2ccccc2)C(C)OC1=O (stereo not drawn) | 19 | – | > 1000
CNC1=C(C(=O)OC)C(C)OC1=O (stereo not drawn) | 525 | – | > 1000
CNC1=C(C(C)=O)COC1=O | 521 | – | > 1000
CNC1=C(C(=O)OC)C(C)OC1O (stereo not drawn) | 66 | – | > 1000
CCOC(=O)C1=C(NC)C(=O)OC1C(=O)OCC (stereo not drawn) | > 1000 | – | > 1000
CNC1=C(c2ccccc2)C(c2ccccc2)OC1=O (stereo not drawn) | 17 | – | 28

— ChEMBL document CHEMBL1142508, “3-Amino-2(5H)furanones as inhibitors of subgenomic hepatitis C virus RNA replication” (Bioorg Med Chem, 2008)
